Reference: ChEMBL document CHEMBL4715714, “Design, synthesis and biological evaluation of thiosemicarbazones, hydrazinobenzothiazoles and arylhydrazones as anticancer agents with a potential to overcome multidrug resistance” (Eur J Med Chem, 2016)
Active and inactive are the calls of the source. The calls are words filed in the database; no cut-off is given here.

Columns and labels:
[1] = test system: MES-SA/Dx5; assay: Cytotoxicity against human MES-SA/DX5 cells incubated for 72 hrs in presence of efflux pump inhibitor, Tariquidar by MTT assay; assay type: functional, cell-based
How it was run: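 Run as the 72 h MTT viability readout (12 h attachment, MTT 0.83 mg/mL for 1 h, DMSO lysis, A540), with the P-gp inhibitor Tariquidar at 1 µM co-present. IC50 came from sigmoidal fits of 2 to 4 independent experiments.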

[2] = test system: A2780; assay: Cytotoxicity against human A2780 cells assessed as inhibition of cell proliferation incubated for 72 hrs by MTT assay; assay type: functional, cell-based; conditions: for IC50: A2780, 72 h
How it was run: (§1)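 Cells were seeded (10000/well for A2780, 5000/well for MES-SA/Dx5 and KB-3-1/V1) and left to attach 12 h, then exposed to compound for 72 h. Medium was removed, and MTT (0.83 mg/mL) was added for 1 h at 37 °C. Cells were lysed in DMSO and absorbance read at 540 nm. Signal was corrected for unstained lysate background, normalized to untreated cells, and IC50 taken from a sigmoidal dose-response fit.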

[3] = test system: KB 3-1; assay: Cytotoxicity against human KB-3-1 cells assessed as inhibition of cell proliferation incubated for 72 hrs by MTT assay; assay type: functional, cell-based; conditions: KB 3-1, 72 h; how it was run: as §1
[4] = test system: MES-SA/Dx5; assay: Cytotoxicity against human MES-SA/DX5 cells transfected with mCherry fluorescent protein assessed as inhibition of cell proliferation incubated for 72 hrs by fluorescent assay; assay type: functional, cell-based; conditions: Homo sapiens, MES-SA/Dx5, 72 h
How it was run: (§2)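 MES-SA and MES-SA/Dx5 cells were made to stably express mCherry by lentiviral transduction. Cells were seeded at 5000 (96-well) or 2500 (384-well) per well, allowed to attach 24 h, then treated with compound dilutions for 72 h. Viability was read as fluorescence, excitation 585 nm, emission 610 nm.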

[5] = test system: KB-V1; assay: Cytotoxicity against human KB-V1 cells assessed as inhibition of cell proliferation incubated for 72 hrs by MTT assay; assay type: functional, cell-based; conditions: KB-V1, 72 h; how it was run: as §1
[6] = test system: KB-V1; assay: Cytotoxicity against human KB-V1 cells assessed as inhibition of cell proliferation incubated for 72 hrs in presence of efflux pump inhibitor, Tariquidar by MTT assay; assay type: functional, cell-based
[7] = test system: MES-SA; assay: Cytotoxicity against human MES-SA cells transfected with mCherry fluorescent protein assessed as inhibition of cell proliferation incubated for 72 hrs by fluorescent assay; assay type: functional, cell-based; how it was run: as §2
[8] = Selectivity ratio of IC50 for human MES-SA cells to IC50 for human MES-SA/DX5 cells incubated for 72 hrs by MTT assay; assay type: functional
How it was run: (§3)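 The selectivity ratio is the IC50 in P-gp-negative parental cells divided by the IC50 in the P-gp-positive resistant partner.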

[9] = test system: MES-SA; assay: Cytotoxicity against human MES-SA cells assessed as inhibition of cell proliferation incubated for 72 hrs by MTT assay; assay type: functional, cell-based; how it was run: as §1
[10] = test system: MES-SA/Dx5; assay: Cytotoxicity against human MES-SA/DX5 cells transfected with mCherry fluorescent protein incubated for 72 hrs in presence of efflux pump inhibitor, Tariquidar by fluorescence assay; assay type: functional, cell-based
How it was run: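 The mCherry-expressing cells (lentiviral) were seeded at 5000 or 2500 per well, attached for 24 h, and exposed 72 h to compounds with Tariquidar coadministered. Live-cell signal was fluorescence at 585 nm excitation and 610 nm emission.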

[11] = Selectivity ratio of IC50 for human KB-3-1 cells to IC50 for human KB-V1 cells incubated for 72 hrs by MTT assay; assay type: functional; how it was run: as §3
[12] = Selectivity ratio of IC50 for human MES-SA cells transfected with mCherry to IC50 for human MES-SA/DX5 cells transfected with mCherry incubated for 72 hrs by fluorescent assay; assay type: functional
[13] = test system: A2780 ADR; assay: Cytotoxicity against human A2780adr cells assessed as inhibition of cell proliferation incubated for 72 hrs in presence of efflux pump inhibitor, Tariquidar by MTT assay; assay type: functional, cell-based
[14] = test system: MES-SA/Dx5; assay: Reduction in P-gp expression in human MES-SA/DX5 cells at IC20 concentration incubated for 5 days by calcein-AM staining based flow cytometric analysis; assay type: functional, cell-based; conditions: time 5.0 day
How it was run: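 MES-SA/Dx5 cells were grown 5 days with compound at IC20 values calculated from viability assays, then recovered in drug-free medium refreshed every fifth day. At 80% confluency, cells were stained with Calcein AM with or without verapamil, with TO-PRO-3 excluding dead cells, and analysed by flow cytometry for the P-gp-negative fraction.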

[15] = (§4) Cytotoxicity against human A2780adr cells assessed as inhibition of cell proliferation incubated for 72 hrs by MTT assay; assay type: functional, cell-based; conditions: A2780 ADR; how it was run: as §1
[16] = Selectivity ratio of IC50 for human A2780 cells to IC50 for human A2780adr cells incubated for 72 hrs by MTT assay; assay type: functional; how it was run: as §3
[17] = test system: MES-SA/Dx5; assay: Cytotoxicity against human MES-SA/DX5 cells assessed as inhibition of cell proliferation incubated for 72 hrs by MTT assay; assay type: functional, cell-based; conditions: MES-SA/Dx5, 72 h; how it was run: as §1
[18] = test system: HFF; assay: Cytotoxicity against human HFF cells by MTT assay
[19] = test system: MES-SA/Dx5; assay: Reduction in P-gp expression in human MES-SA/DX5 cells measured after 5 rounds of treatment by DAPI staining based immunocytochemistry analysis; assay type: functional, cell-based
How it was run: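 Treated cells were plated in chamber slides, fixed after 1 day in 4% paraformaldehyde for 15 min, and blocked 1 h (BSA, fish gelatin, goat serum, Triton X-100). They were stained with anti-P-gp MRK16 (1:500, 1 h), then PE goat anti-mouse IgG (1:250, 1 h), with DAPI 1 µM for 10 min. Imaging used fluorescence and confocal microscopy.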

[20] = test system: A2780 ADR; assay: as §4; assay type: functional, cell-based; how it was run: as §1
[21] = Homo sapiens, MES-SA, 72 h, read-out: IC50
[22] = Homo sapiens, MES-SA, 72 h, read-out: pIC50 (converted)

Compound | Activity [1] | IC50 ([2]; read-out: IC50) [µM] | IC50 ([2]; read-out: pIC50 (converted)) [µM] | IC50 ([3]; read-out: IC50) [µM] | IC50 ([3]; read-out: pIC50 (converted)) [µM] | IC50 ([4]; read-out: IC50) [µM] | IC50 ([5]; read-out: IC50) [µM] | IC50 ([5]; read-out: pIC50 (converted)) [µM] | IC50 [7, 21] [µM] | Ratio IC50 [8] | IC50 ([9]; read-out: IC50) [µM] | IC50 ([9]; read-out: pIC50 (converted)) [µM] | Activity [10] | Ratio IC50 [12] | Activity [13] | IC50 ([15]; read-out: IC50) [µM] | IC50 ([15]; read-out: pIC50 (converted)) [µM] | Ratio IC50 [16] | IC50 ([17]; read-out: IC50) [µM] | IC50 ([17]; read-out: pIC50 (converted)) [µM] | further results
COc1ccc(NC(=S)N/N=C2\C(=O)Nc3ccccc32)cc1 | inactive | 7.49 | 7.41 | 7.82 | 7.59 | 4.15 | 3.78 | 3.98 | 12.1 | 1.87 | 6.1 | 6.03 | inactive | 3.17 | inactive | 4.84 | 4.68 | 1.6 | 3.59 | 3.47 | Activity [6]: inactive; Ratio IC50 [11]: 2.04; inhibition [14]: Active
C/C(=N\Nc1nc2ccccc2s1)c1ccccc1O | Active | 8.74 | 8.32 | 14.3 | 13.8 | 11.6 | 12.1 | 11.5 | 21.6 | 1.91 | 12.5 | 12.3 | Active | 1.9 | – | – | 9.77 | – | 5.52 | 5.25 | IC50 ([4]; read-out: pIC50 (converted)): 8.91 µM; IC50 [7, 22]: 21.4 µM; Activity [18]: Toxic
O=C1Nc2ccccc2/C1=N/NC(=S)Nc1ccc([N+](=O)[O-])cc1 | inactive | 25.7 | 24.5 | 8.2 | 7.76 | 7.55 | 4.58 | 4.47 | 15.8 | 1.77 | 9.17 | 8.51 | inactive | 3.55 | inactive | 8.78 | 8.91 | 2.98 | 4.74 | 4.68 | Activity [6]: inactive; Ratio IC50 [11]: 1.82; inhibition [14]: Active; inhibition [19]: Active
C/C(=N\NC(=S)Nc1ccc(C)cc1)c1ccccn1 | Active | 0.017 | 0.0162 | 0.0404 | 0.0372 | 0.029 | 0.036 | 0.0331 | 0.065 | 6.25 | 0.016 | 0.017 | – | – | – | 0.021 | 0.0204 | – | 0.0018 | 0.0017 | IC50 ([4]; read-out: pIC50 (converted)): 0.0257 µM; Activity [6]: Active; IC50 [7, 22]: 0.0417 µM; Ratio IC50 [11]: 1.15; Activity [18]: Non-Toxic
CCc1ccc(/C=N/Nc2cc(OC)ncn2)nc1 | Active | 1.3 | 1.29 | 1.23 | 1.23 | 2.11 | 1.57 | 1.55 | 2.33 | 1.41 | 1.55 | – | – | – | Active | 0.63 | 0.617 | 2.03 | 1.11 | – | –
Cc1ccc(NC(=S)N/N=C2\C(=O)Nc3ccccc32)cc1 | Active | 9.7 | 9.55 | 4.44 | 4.17 | 3.27 | 4 | 3.98 | 11.3 | 1.87 | 5.33 | 5.13 | inactive | 3.1 | – | 8.75 | 8.91 | – | 3.27 | 3.31 | Activity [18]: Toxic; inhibition [14]: Active
COc1cc(N/N=C2/C(=O)Nc3ccccc32)ncn1 | – | – | – | – | 55 | – | – | – | – | – | – | 91.2 | – | – | – | – | – | – | – | 129 | pIC50 [2]: inactive; IC50 ([7]; mes-sa): Not Active; pIC50 [20]: inactive
COc1cc(N/N=C(\C)c2ccccn2)ncn1 | Active | 0.14 | 0.132 | 0.36 | 0.355 | 0.22 | 0.49 | 0.49 | 0.26 | 2.62 | 0.26 | – | – | – | Active | 0.027 | 0.0257 | 4.33 | 0.095 | – | IC50 ([4]; read-out: pIC50 (converted)): 0.234 µM; IC50 [7, 22]: 0.339 µM; Activity [18]: Non-Toxic
